Measured values published in ChEMBL document CHEMBL2407075, “Sulphonamido-quinoxalines: search for anticancer agent” (Eur J Med Chem, 2013).

How the values were obtained:
Format in all cases: functional
SK-MEL-2 = test: Growth inhibition of human SK-MEL-2 cells assessed as cell growth at 10^-8 M after 48 hrs by sulforhodamine B assay; details: SK-MEL-2, 48 h, read-out: Activity
OVCAR-4 = test: Growth inhibition of human OVCAR4 cells assessed as cell growth at 10^-8 M after 48 hrs by sulforhodamine B assay; details: OVCAR-4, 48 h, read-out: Activity
LOX IMVI [1] = test: Growth inhibition of human LOXIMVI cells assessed as cell growth at 10^-8 M after 48 hrs by sulforhodamine B assay; details: read-out: Activity
OVCAR-3 = test: Growth inhibition of human OVCAR3 cells assessed as cell growth at 10^-7 M after 48 hrs by sulforhodamine B assay; details: OVCAR-3, 48 h, read-out: Activity
T47D = test: Growth inhibition of human T47D cells assessed as cell growth at 10^-8 M after 48 hrs by sulforhodamine B assay; details: read-out: Activity
RXF 393 = test: Growth inhibition of human RXF393 cells assessed as cell growth at 10^-8 M after 48 hrs by sulforhodamine B assay; details: RXF 393, 48 h, read-out: Activity
HCT-116 = test: Growth inhibition of human HCT116 cells after 48 hrs by sulforhodamine B assay; details: HCT-116, 48 h; for CC50: read-out: LC50 (the source's name)
Method in brief: (§1)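 Five-dose screen at NCI. Cells in RPMI 1640 with 5% FBS and 2 mM L-glutamine, seeded at 5000–40,000 cells/well and grown 24 h at 37 °C, 5% CO2 before dosing, with time-zero plates TCA-fixed. Drug diluted from DMSO stock to 0.01, 0.1, 1, 10 and 100 µM final, 48 h. Cells fixed with cold TCA (10% final), stained with 0.4% SRB and read at 515 nm. Percent growth from Tz, control and test absorbances; GI50, TGI and LC50 from dose-response curves.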

U-251 [2] = test: Growth inhibition of human U251 cells assessed as cell growth at 10^-4 M after 48 hrs by sulforhodamine B assay; details: U-251, 48 h, read-out: Activity
BT-549 = test: Growth inhibition of human BT549 cells assessed as cell growth at 10^-5 M after 48 hrs by sulforhodamine B assay; details: BT-549, 48 h, read-out: Activity
Method in brief: (§2)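 Five-dose NCI-60 run (0.01, 0.1, 1, 10 and 100 µM, as 10-fold dilutions from a DMSO stock made at 400× the top final level). Cells were grown in RPMI 1640 with 5% FBS and 2 mM glutamine and plated for 24 h. They were then exposed for 48 h at 37 °C and 5% CO2. TCA fixation was followed by SRB staining with A515 read-out. Percent growth was taken relative to time-zero and control plates.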

KM12 [3] = test: Growth inhibition of human KM12 cells assessed as cell growth at 10^-4 M after 48 hrs by sulforhodamine B assay; details: KM12, 48 h, read-out: Activity
786-0 = test: Growth inhibition of human 786-0 cells assessed as cell growth at 10^-4 M after 48 hrs by sulforhodamine B assay; details: 786-0, 48 h, read-out: Activity; method in brief: as §2
DU-145 = test: Growth inhibition of human DU145 cells assessed as cell growth at 10^-6 M after 48 hrs by sulforhodamine B assay; details: DU-145, 48 h, read-out: Activity; method in brief: as §2
KM12 [4] = test: Growth inhibition of human KM12 cells assessed as cell growth at 10^-7 M after 48 hrs by sulforhodamine B assay; details: KM12, 48 h, read-out: Activity
COLO 205 = test: Growth inhibition of human COLO205 cells after 48 hrs by sulforhodamine B assay; details: COLO 205, 48 h, read-out: LC50 (the source's name)
Method in brief: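 Adherent cells in RPMI 1640 with 5% FBS and 2 mM L-glutamine were plated at 5000–40,000 cells/well and grown 24 h. Five concentrations (0.01–100 µM, DMSO stock) were added for 48 h at 37 °C. Cells were fixed with cold TCA (10% final) and stained with SRB, read at 515 nm. GI50 came from log concentration–growth curves against time-zero and control plates.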

SF-295 = test: Growth inhibition of human SF295 cells assessed as cell growth at 10^-5 M after 48 hrs by sulforhodamine B assay; details: SF-295, 48 h, read-out: Activity
[5] = Growth inhibition of human Hs 578T cells assessed as cell growth at 10^-5 M after 48 hrs by sulforhodamine B assay; details: read-out: Activity; method in brief: as §1
M14 = test: Growth inhibition of human M14 cells assessed as cell growth at 10^-8 M after 48 hrs by sulforhodamine B assay; details: M14, 48 h, read-out: Activity
TK-10 = test: Growth inhibition of human TK10 cells assessed as cell growth at 10^-8 M after 48 hrs by sulforhodamine B assay; details: TK-10, 48 h, read-out: Activity
KM12 [6] = test: Growth inhibition of human KM12 cells assessed as cell growth at 10^-5 M after 48 hrs by sulforhodamine B assay; details: KM12, 48 h, read-out: Activity
ACHN = test: Growth inhibition of human ACHN cells assessed as cell growth at 10^-6 M after 48 hrs by sulforhodamine B assay; details: read-out: Activity; method in brief: as §2
A549 = test: Growth inhibition of human A549/ATCC cells assessed as cell growth at 10^-7 M after 48 hrs by sulforhodamine B assay; details: A549, 48 h, read-out: Activity; method in brief: as §2
NCI-H23 = test: Growth inhibition of human NCI-H23 cells assessed as cell growth at 10^-4 M after 48 hrs by sulforhodamine B assay; details: NCI-H23, 48 h, read-out: Activity
SK-MEL-5 = test: Growth inhibition of human SK-MEL-5 cells assessed as cell growth at 10^-6 M after 48 hrs by sulforhodamine B assay; details: SK-MEL-5, 48 h, read-out: Activity
SF-539 = test: Growth inhibition of human SF539 cells assessed as cell growth at 10^-6 M after 48 hrs by sulforhodamine B assay; details: SF-539, 48 h, read-out: Activity
U-251 [7] = test: Growth inhibition of human U251 cells assessed as cell growth at 10^-5 M after 48 hrs by sulforhodamine B assay; details: U-251, 48 h, read-out: Activity
HL-60(TB) = test: Growth inhibition of human HL-60(TB) cells assessed as cell growth at 10^-5 M after 48 hrs by sulforhodamine B assay; details: HL-60, 48 h, read-out: Activity
Method in brief: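 HL-60(TB) suspension cells were treated 48 h at 37 °C within the five-dose series (0.01–100 µM), fixed with 16% final TCA and SRB-stained, read at 515 nm. Percentage growth at each concentration = (Ti−Tz)/(C−Tz)×100, or (Ti−Tz)/Tz×100 when Ti<Tz, with time-zero (Tz) and untreated control (C) plates.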

OVCAR-8 = test: Growth inhibition of human OVCAR8 cells assessed as cell growth at 10^-4 M after 48 hrs by sulforhodamine B assay; details: OVCAR-8, 48 h, read-out: Activity
LOX IMVI [8] = test: Growth inhibition of human LOXIMVI cells assessed as cell growth at 10^-5 M after 48 hrs by sulforhodamine B assay; details: read-out: Activity

For O=S(=O)(Nc1ccc(Cl)cc1)c1ccc2nc(-c3ccccc3)c(-c3ccccc3)nc2c1, the growth at 0.01 µM (SK-MEL-2) was 93%, the growth at 0.01 µM (OVCAR-4) was 85% and the growth at 0.01 µM (LOX IMVI [1]) was 99%. It also gave a growth at 0.1 µM (OVCAR-3) of 97%, a growth at 0.01 µM (T47D) of 95% and a growth at 0.01 µM (RXF 393) of 97%. For the same molecule, the TGI (HCT-116) was over 100 µM, the CC50 (HCT-116) was over 100 µM and the growth at 100 µM (U-251 [2]) was 75%. The growth at 10 µM (BT-549) was -20%, the growth at 100 µM (KM12 [3]) was 71% and the growth at 100 µM (786-0) was 75%. The growth at 1 µM (DU-145) was 93%, the growth at 0.1 µM (KM12 [4]) was 94% and the CC50 (COLO 205) was over 100 µM. The growth at 10 µM (SF-295) was -53%, the growth at 10 µM [5] was 3% and the growth at 0.01 µM (M14) was 95%. The growth at 0.01 µM (TK-10) was 90%, the growth at 10 µM (KM12 [6]) was 5% and the growth at 1 µM (ACHN) was 96%. It also gave a growth at 0.1 µM (A549) of 97%, a growth at 100 µM (NCI-H23) of 72% and a growth at 1 µM (SK-MEL-5) of 83%. It also gave a growth at 1 µM (SF-539) of 101%, a growth at 10 µM (U-251 [7]) of -5% and a growth at 10 µM (HL-60(TB)) of -32%. For the same molecule, the growth at 100 µM (OVCAR-8) was 72% and the growth at 10 µM (LOX IMVI [8]) was 3%.
Work on O=S(=O)(Nc1ccccn1)c1ccc2nc(-c3ccccc3)c(-c3ccccc3)nc2c1 yielded a growth at 0.01 µM (SK-MEL-2) of 99%, a growth at 0.01 µM (OVCAR-4) of 100% and a growth at 0.01 µM (LOX IMVI [1]) of 97%. The growth at 0.1 µM (OVCAR-3) was 92%, the growth at 0.01 µM (T47D) was 95% and the growth at 0.01 µM (RXF 393) was 105%. It also gave a GI50 (HCT-116) of 2.17 µM, a TGI (HCT-116) of over 100 µM and a CC50 (HCT-116) of over 100 µM. It also gave a growth at 100 µM (U-251 [2]) of 47%, a growth at 10 µM (BT-549) of -34% and a growth at 100 µM (KM12 [3]) of 53%. For the same molecule, the growth at 100 µM (786-0) was 50%, the growth at 1 µM (DU-145) was 95% and the growth at 0.1 µM (KM12 [4]) was 99%. It also gave a CC50 (COLO 205) of 100 µM, a growth at 10 µM (SF-295) of -56% and a growth at 10 µM [5] of -11%. It also gave a growth at 0.01 µM (M14) of 96%, a growth at 0.01 µM (TK-10) of 92% and a growth at 10 µM (KM12 [6]) of 6%. It also gave a growth at 1 µM (ACHN) of 94%, a growth at 0.1 µM (A549) of 98% and a growth at 100 µM (NCI-H23) of 42%. The growth at 1 µM (SK-MEL-5) was 78%, the growth at 1 µM (SF-539) was 96% and the growth at 10 µM (U-251 [7]) was 2%. For the same molecule, the growth at 10 µM (HL-60(TB)) was -30%, the growth at 100 µM (OVCAR-8) was 46% and the growth at 10 µM (LOX IMVI [8]) was -93%.
